Measured values reported in ChEMBL document CHEMBL3872225, “Synthesis, binding assays, cytotoxic activity and docking studies of benzimidazole and benzothiophene derivatives with selective affinity for the CB2 cannabinoid receptor” (Eur J Med Chem, 2016).

Tests used:
Cannabinoid receptor 1 = Cannabinoid receptor 1 (Homo sapiens, UniProt P21554); test: Displacement of [3H]CP-55940 from human recombinant CB1 receptor expressed in HEK293 cell membranes incubated for 1.5 hrs
Procedure, shortened: (§1)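 Membranes from HEK-293 cells overexpressing human CB1 or CB2 incubated with increasing compound concentrations and 0.5 nM [3H]CP-55,940 at 30 °C for 1.5 h. […] Selectivity index is Ki CB1/Ki CB2.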

[1] = target: Cannabinoid receptor 1 (CB1) (Homo sapiens, UniProt P21554); test: Displacement of [3H]CP-55940 from human recombinant CB1 receptor expressed in HEK293 cell membranes at 1 uM incubated for 1.5 hrs relative to control; conditions: probe [3H]CP-55940
Procedure, shortened: (§2)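 Single-point screen on HEK-293 membranes overexpressing human CB1 or CB2. […] Compounds displacing more than 50% at 1 μM went on to full curves.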

Cannabinoid receptor 2 [2] = target: T1, Cannabinoid receptor 2 (Homo sapiens, UniProt P34972); test: Displacement of [3H]CP-55940 from human recombinant CB2 receptor expressed in HEK293 cell membranes at 1 uM incubated for 1.5 hrs relative to control; procedure, shortened: as §2
Cannabinoid receptor 2 [3] = target: T1, Cannabinoid receptor 2; test: Displacement of [3H]CP-55940 from human recombinant CB2 receptor expressed in HEK293 cell membranes incubated for 1.5 hrs; procedure, shortened: as §1
Homo sapiens = species on record: Homo sapiens; test: Selectivity index, ratio of Ki for displacement of [3H]CP-55940 from human recombinant CB1 receptor to Ki for displacement of [3H]CP-55940 from human recombinant CB2 receptor; procedure, shortened: as §1
[4] = Cytotoxicity against human HeLa cells assessed as reduction in cell viability measured after 72 hrs by MTT assay; assay type: functional, cell-based
Procedure, shortened: (§3)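 Cells kept in RPMI 1640 with 5% FBS, penicillin/streptomycin, 37 °C, 5% CO2. Seeded at 10,000 cells/well, then exposed to compounds at 0.001–10 μM in 5% FBS-RPMI for 72 h at 37 °C. MTT added for 4 h, formazan dissolved overnight in 10% SDS/0.1 mM HCl, absorbance read at 570 nm. […] Etoposide as positive control.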

[5] = Cytotoxicity against resistant human HCT116 cells assessed as reduction in cell viability measured after 72 hrs by MTT assay; assay type: functional, cell-based; conditions: HCT-116, 72 h; procedure, shortened: as §3
[6] = Cytotoxicity against African green monkey Vero cells assessed as reduction in cell viability measured after 72 hrs by MTT assay; assay type: toxicity, cell-based; conditions: Chlorocebus sabaeus (African green monkey); procedure, shortened: as §3
[7] = Cytotoxicity against human HL60 cells assessed as reduction in cell viability measured after 72 hrs by MTT assay; assay type: functional, cell-based; conditions: HL-60, 72 h; procedure, shortened: as §3
[8] = Cytotoxicity against human H1975-1 cells assessed as reduction in cell viability measured after 72 hrs by MTT assay; assay type: functional, cell-based; procedure, shortened: as §3

T1 sequence (P34972 whole entry): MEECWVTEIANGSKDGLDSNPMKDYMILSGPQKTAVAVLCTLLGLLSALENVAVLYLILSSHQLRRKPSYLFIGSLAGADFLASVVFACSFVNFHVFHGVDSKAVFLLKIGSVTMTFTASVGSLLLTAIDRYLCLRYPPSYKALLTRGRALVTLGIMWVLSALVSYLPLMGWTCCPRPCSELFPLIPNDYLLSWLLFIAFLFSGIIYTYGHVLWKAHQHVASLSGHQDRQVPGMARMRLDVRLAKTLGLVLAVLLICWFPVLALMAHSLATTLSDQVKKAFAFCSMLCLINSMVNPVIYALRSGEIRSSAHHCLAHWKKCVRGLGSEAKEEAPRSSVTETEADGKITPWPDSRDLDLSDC
Cannabinoid receptor 1, sequence (P21554 whole entry): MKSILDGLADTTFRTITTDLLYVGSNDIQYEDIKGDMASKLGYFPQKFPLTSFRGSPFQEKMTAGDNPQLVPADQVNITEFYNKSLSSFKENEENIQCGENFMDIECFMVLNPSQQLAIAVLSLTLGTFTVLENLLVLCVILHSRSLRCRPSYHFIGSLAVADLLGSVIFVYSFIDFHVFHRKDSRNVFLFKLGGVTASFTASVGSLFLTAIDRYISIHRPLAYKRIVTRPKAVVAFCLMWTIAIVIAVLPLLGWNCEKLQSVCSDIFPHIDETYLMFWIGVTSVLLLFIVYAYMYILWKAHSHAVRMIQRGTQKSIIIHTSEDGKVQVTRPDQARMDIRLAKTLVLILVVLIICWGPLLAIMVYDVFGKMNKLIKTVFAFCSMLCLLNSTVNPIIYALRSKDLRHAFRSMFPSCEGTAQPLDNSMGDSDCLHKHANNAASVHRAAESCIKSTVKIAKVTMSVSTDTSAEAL
Cannabinoid receptor 1 (CB1), sequence (P21554 whole entry): as above

| Compound | IC50 (Cannabinoid receptor 1) | Ki (Cannabinoid receptor 1) | inhibition at 1.5 h, 1 µM [1] | inhibition (Cannabinoid receptor 2 [2]) | IC50 (Cannabinoid receptor 2 [3]) | Ki (Cannabinoid receptor 2 [3]) | Ratio Ki (Homo sapiens) | IC50 [4] | IC50 [5] | IC50 at 72 h [6] | IC50 [7] | IC50 [8] |
| --- | --- | --- | --- | --- | --- | --- | --- | --- | --- | --- | --- | --- |
| CCCc1sc2ccccc2c1C(=O)c1ccc(OC)cc1 | > 10000 nM | > 10000 nM | > 50% | > 50% | 1200 nM | 300 nM | > 33 | > 10000 nM | > 10000 nM | > 10000 nM | 80 nM | > 10000 nM |
| CC(C)c1nc2ccccc2n1C(=O)c1cccc2ccccc12 | > 10000 nM | > 10000 nM | > 50% | > 50% | 2100 nM | 500 nM | > 20 | > 10000 nM | 4410 nM | 7230 nM | 70 nM | > 10000 nM |
| CCCCc1nc2ccccc2n1C(=O)c1cccc2ccccc12 | 9700 nM | 5900 nM | > 50% | > 50% | 1700 nM | 400 nM | 14.7 | > 10000 nM | 560 nM | 4100 nM | 105 nM | > 10000 nM |
| COc1ccc(C(=O)c2c(-c3ccc(OC)cc3)sc3ccccc23)cc1 | 1100 nM | 700 nM | > 50% | > 50% | 400 nM | 100 nM | 7 | > 10000 nM | > 10000 nM | > 10000 nM | 76 nM | > 10000 nM |
| CCCc1nc2ccccc2n1C(=O)c1ccc(OC)cc1 | > 10000 nM | > 10000 nM | > 50% | > 50% | 7600 nM | 1900 nM | > 5.26 | > 10000 nM | 120 nM | 300 nM | 102 nM | > 10000 nM |
| COc1ccc(C(=O)n2c(CC(C)C)nc3ccccc32)cc1 | > 10000 nM | > 10000 nM | > 50% | > 50% | > 10000 nM | > 10000 nM |  | > 10000 nM | 3560 nM | > 10000 nM | 34 nM | > 10000 nM |
| COc1ccc(C(=O)n2c(C)nc3ccccc32)cc1 | > 10000 nM | > 10000 nM | > 50% | > 50% | > 10000 nM | > 10000 nM |  | > 10000 nM | 10 nM | 1230 nM | 57 nM | > 10000 nM |
| CC(C)(C)c1nc2ccccc2n1C(=O)c1cccc2ccccc12 | > 10000 nM | > 10000 nM | > 50% | > 50% | 300 nM | 80 nM | > 125 | > 10000 nM | > 10000 nM | > 10000 nM | 130 nM | > 10000 nM |
| COc1ccc(-c2sc3ccccc3c2C(=O)c2cccc3ccccc23)cc1 | 8400 nM | 5100 nM | > 50% | > 50% | 1400 nM | 300 nM | 17 | > 10000 nM | > 10000 nM | > 10000 nM | 71 nM | > 10000 nM |
| CCCc1nc2ccccc2n1C(=O)c1cccc2ccccc12 | > 10000 nM | > 10000 nM | > 50% | > 50% | > 10000 nM | > 10000 nM |  | > 10000 nM | 2400 nM | > 10000 nM | 100 nM | > 10000 nM |
| O=C(c1cc2ccccc2s1)c1cccc2ccccc12 | 4500 nM | 2700 nM | > 50% | > 50% | 4100 nM | 1000 nM | 2.7 | > 10000 nM | > 10000 nM | > 10000 nM | 51 nM | > 10000 nM |
| O=C(c1cccc2ccccc12)c1csc2ccccc12 | > 10000 nM | > 10000 nM | > 50% | > 50% | 1100 nM | 200 nM | > 50 | > 10000 nM | > 10000 nM | > 10000 nM | 58 nM | > 10000 nM |
| COc1ccc(-c2nc3ccccc3n2C(=O)c2cccc3ccccc23)cc1 | 8100 nM | 4900 nM | > 50% | > 50% | 7700 nM | 1900 nM | 2.57 | > 10000 nM | 1700 nM | > 10000 nM | 146 nM | > 10000 nM |
| CCCCCc1sc2ccccc2c1C(=O)c1cccc2ccccc12 | 800 nM | 500 nM | > 50% | > 50% | 1300 nM | 300 nM | 1.7 | > 10000 nM | > 10000 nM | > 10000 nM | 170 nM | > 10000 nM |
| Cc1nc2ccccc2n1C(=O)c1cccc2ccccc12 | > 10000 nM | > 10000 nM | > 50% | > 50% | > 10000 nM | > 10000 nM |  | > 10000 nM | > 10000 nM | > 10000 nM | 93 nM | > 10000 nM |
| CCCCc1nc2ccccc2n1C(=O)c1ccc(OC)cc1 | > 10000 nM | > 10000 nM | > 50% | > 50% | 6300 nM | 1600 nM | > 6.25 | > 10000 nM | > 10000 nM | 170 nM | 61 nM | > 10000 nM |
| CC(C)Cc1sc2ccccc2c1C(=O)c1cccc2ccccc12 | 1200 nM | 700 nM | > 50% | > 50% | 2000 nM | 500 nM | 1.4 | > 10000 nM | > 10000 nM | > 10000 nM | 72 nM | > 10000 nM |
| COc1ccc(C(=O)n2c(C3CCCCC3)nc3ccccc32)cc1 | > 10000 nM | > 10000 nM | > 50% | > 50% | 2800 nM | 700 nM | > 14 | > 10000 nM | > 10000 nM | 1640 nM | 85 nM | > 10000 nM |
| COc1cc([C@@H]2c3cc4c(cc3[C@@H](O[C@@H]3O[C@@H]5CO[C@@H](C)O[C@H]5[C@H](O)[C@H]3O)[C@H]3COC(=O)[C@H]23)OCO4)cc(OC)c1O [ETOPOSIDE] |  |  |  |  |  |  |  | 8200 nM | 2800 nM | 1500 nM | 2100 nM | 9500 nM |
| Cc1c(C(=O)c2cccc3ccccc23)c2cccc3c2n1[C@H](CN1CCOCC1)CO3 [WIN-552122] |  |  |  |  |  |  |  | 980 nM | 920 nM | 310 nM | 7 nM | 3800 nM |
